Entries after “also recorded” stand apart in the source; their conditions may differ. Where no end group is shown, it is not given here.
Tests used:
[1] = test system: methylated H3K9 and H3K27 peptides; assay: Peptide microarray, chromodomain binding profile; parameters: species or system human
Outline: (§1)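 Array of 467 unmodified and modified peptides (desalted, mass-spectrometry checked) printed in triplicate spots on glass slides and probed with chromodomain proteins. Signal intensities converted to z scores per chromodomain using all its intensities: z = (x − mean)/SD. Hierarchical clustering grouped chromodomains into three categories and peptides into six clusters by binding preference.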

H3K9me3 = details: read-out: Kd H3K9me3; reported Kd of CBX chromodomains; cited from earlier work
SUV91 chromodomain = assay: Peptide microarray binding, SUV91; parameters: species or system human
Outline: as §1

Row | Substance | binding profile toward methylated H3K9 / H3K27 peptides (in words) [1] | Kd (H3K9me3) [µM] | binding to SUV91 chromodomain (in words) (SUV91 chromodomain)
1 | WT CBX1: WT CBX1 chromodomain, GST fusion, cloned sequence 20-73 | bound predominantly to all three methylated H3K9 peptides | 5 | 
2 | [Ahx]AATASCLIC[K_Me3]YAA [methylated SIRT1 sequence] |  |  | showed binding
3 | CBX4: CBX4 chromodomain, GST fusion, cloned sequence 8-65 (EHVFAVESIEKKRIRKGRVEYLVKWRGWSPKYNTWEPEENILDPRLLIAFQNRERQEQ; also: GST fusion, end not given here; UniProt O00257 8-65, looked up, fragment) | binding to both methylated H3K9 and H3K27 was confirmed |  | 
4 | CBX8: CBX8 chromodomain, GST fusion, cloned sequence 8-61 (ERVFAAEALLKRRIRKGRMEYLVKWKGWSQKYSTWEPEENILDARLLAAFEERE; also: GST fusion, end not given here; UniProt Q9HC52 8-61, looked up, fragment) | binding to both methylated H3K9 and H3K27 was confirmed; also recorded: showed signals with di- and trimethylated peptides at both sites |  | 
5 | CBX6: CBX6 chromodomain, GST fusion, cloned sequence 8-65 (ERVFAAESIIKRRIRKGRIEYLVKWKGWAIKYSTWEPEENILDSRLIAAFEQKERERE; also: GST fusion, end not given here; UniProt O95503 8-65, looked up, fragment) | binding to both methylated H3K9 and H3K27 was confirmed; also recorded: showed signals with di- and trimethylated peptides at both sites |  | 
6 | CBX2: CBX2 chromodomain, GST fusion, cloned sequence 9-66 (EQVFAAECILSKRLRKGKLEYLVKWRGWSSKHNSWEPEENILDPRLLLAFQKKEHEKE; also: GST fusion, end not given here; UniProt Q14781 9-66, looked up, fragment) | binding to both methylated H3K9 and H3K27 was confirmed; also recorded: higher H3K27 signal intensity compared with those of H3K9 |  | 

From article PMC6221542 (Science Advances, 2018)
